Measurements from ChEMBL document CHEMBL2010769, “Synthesis and antiviral activity of 6-deoxycyclopropavir, a new prodrug of cyclopropavir” (Bioorg Med Chem, 2012).
Activity calls are given as the source filed them. The rule behind the calls is not given here.

Key:
[1] = tested on: Cowpox virus; test: Antiviral activity against Cowpox virus infected in HFF assessed as reduction in virus induced cytopathic effect at 100 uM; format: functional, organism-based
[2] = tested on: Human gammaherpesvirus 4; test: Antiviral activity against Epstein-Barr virus infected in Akata cells by DNA hybridization assay; format: functional, organism-based; conditions: human gammaherpesvirus 4, Akata
[3] = Cytotoxicity against HFF; format: cell-based; conditions: human, HFF cells
[4] = Cytotoxicity against human Akata cells; format: cell-based
[5] = tested on: Mus musculus; test: Toxicity in BALB/c mouse assessed as body weight loss at 50 mg/kg, po qd for 5 days relative to control; format: organism-based; design: dose 50 mg/kg, route oral; conditions: in vivo, 120 h
Method in brief: (§1)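 Uninfected female BALB/c mice, 3 weeks old, in groups of 5. Compound suspended in 0.4% carboxymethylcellulose and given orally in 0.2 mL once daily for 5 days at 50, 16.7 or 5.6 mg/kg. Mean group body weight tracked over days 1–5 plus day 6 recovery. Clinical signs (ruffled coat, behaviour) were observed. Comparison was with vehicle-treated or untreated mice.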

[6] = tested on: Mus musculus; test: Toxicity in BALB/c mouse assessed as body weight loss at 16.7 mg/kg, po qd for 5 days relative to control; format: organism-based; design: dose 16.7 mg/kg, route oral; conditions: in vivo, 120 h; method in brief: as §1
[7] = tested on: Mus musculus; test: Toxicity in BALB/c mouse assessed as ruffled coat appearance at 50 mg/kg, po qd for 5 days relative to control; format: organism-based; design: dose 50 mg/kg, route oral; conditions: in vivo, 120 h; method in brief: as §1
[8] = tested on: Mus musculus; test: Toxicity in BALB/c mouse assessed as ruffled coat appearance at 16.7 mg/kg, po qd for 5 days relative to control; format: organism-based; design: dose 16.7 mg/kg, route oral; conditions: in vivo, 120 h; method in brief: as §1
[9] = tested on: Mus musculus; test: Toxicity in BALB/c mouse assessed as ruffled coat appearance at 5.6 mg/kg, po qd for 5 days relative to control; format: organism-based; design: dose 5.6 mg/kg, route oral; conditions: in vivo, 120 h; method in brief: as §1
[10] = tested on: Mus musculus; test: Toxicity in BALB/c mouse assessed as changes in behavior at 50 mg/kg, po qd for 5 days relative to control; format: organism-based; design: dose 50 mg/kg, route oral; conditions: in vivo, 120 h; method in brief: as §1
[11] = tested on: Mus musculus; test: Toxicity in BALB/c mouse assessed as changes in behavior at 16.7 mg/kg, po qd for 5 days relative to control; format: organism-based; design: dose 16.7 mg/kg, route oral; conditions: in vivo, 120 h; method in brief: as §1
[12] = tested on: Murid betaherpesvirus 1; test: Antiviral activity against MCMV infected in BALB/c mouse assessed as decrease in virus-induced mortality at 16.7 mg/kg, po qd for 5 days administered 24 hrs after viral infection (reference value: 67%); format: functional; design: scale not given: the % may be the effect or the level left
Method in brief: (§2)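 Female BALB/c mice (3 weeks, 15/group) were inoculated ip with MCMV Smith at about LD90. Oral dosing of 0.2 mL in 0.4% CMC ran once daily for 5 days, starting 24 or 48 h post-inoculation. Mice were observed daily for 21 days. Mortality was compared with CMC placebo by Fisher's exact test.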

[13] = tested on: Murid betaherpesvirus 1; test: Antiviral activity against MCMV infected in BALB/c mouse assessed as decrease in virus-induced mortality at 50 mg/kg, po qd for 5 days administered 48 hrs after viral infection (reference value: 100%); format: functional; design: scale not given: the % may be the effect or the level left; method in brief: as §2
[14] = tested on: Murid betaherpesvirus 1; test: Antiviral activity against MCMV infected in BALB/c mouse assessed as decrease in virus-induced mortality at 16.7 mg/kg, po qd for 5 days administered 48 hrs after viral infection (reference value: 100%); format: functional; design: scale not given: the % may be the effect or the level left; method in brief: as §2
[15] = tested on: Murid betaherpesvirus 1; test: Antiviral activity against MCMV infected in BALB/c mouse assessed as decrease in virus-induced mortality at 5.6 mg/kg, po qd for 5 days administered 48 hrs after viral infection (reference value: 100%); format: functional; design: scale not given: the % may be the effect or the level left; method in brief: as §2
[16] = tested on: Murid betaherpesvirus 1; test: Antiviral activity against MCMV infected in BALB/c mouse assessed as decrease in virus-induced mean day of death at 50 mg/kg, po qd for 5 days administered 24 hrs after viral infection (reference value: 4.9 +/- 0.7 days); format: functional
[17] = tested on: Human betaherpesvirus 5; test: Antiviral activity against HCMV Toledo infected in human thymus/liver tissue xenografted in SCID mouse assessed as mean log10 genome equivalents/animal at 12.5 mg/kg, po qd for 14 days by RT-PCR analysis (reference value: 3.50 +/- 0.878); format: functional, strain Toledo
[18] = tested on: Human betaherpesvirus 5; test: Antiviral activity against HCMV Toledo infected in human thymus/liver tissue xenografted in SCID mouse assessed as mean log10 genome equivalents/animal at 12.5 mg/kg, po qd for 21 days by RT-PCR analysis (reference value: 3.82 +/- 1.24); format: functional, strain Toledo
[19] = tested on: Human betaherpesvirus 5; test: Antiviral activity against HCMV Toledo infected in human thymus/liver tissue xenografted in SCID mouse assessed as mean log10 genome equivalents/animal at 12.5 mg/kg, po qd for 28 days by RT-PCR analysis (reference value: 3.73 +/- 0.784); format: functional, strain Toledo
[20] = tested on: Human betaherpesvirus 5; test: Antiviral activity against HCMV Toledo infected in human thymus/liver tissue xenografted in SCID mouse assessed as mean log10 genome equivalents/animal at 6.25 mg/kg, po qd for 14 days by RT-PCR analysis (reference value: 3.50 +/- 0.878); format: functional, strain Toledo
[21] = tested on: Human betaherpesvirus 5; test: Antiviral activity against HCMV Toledo infected in human thymus/liver tissue xenografted in SCID mouse assessed as mean log10 genome equivalents/animal at 6.25 mg/kg, po qd for 21 days by RT-PCR analysis (reference value: 3.82 +/- 1.24); format: functional, strain Toledo
[22] = tested on: Human betaherpesvirus 5; test: Antiviral activity against HCMV Toledo infected in human thymus/liver tissue xenografted in SCID mouse assessed as decrease in viral infection at 12.5 mg/kg, po qd for 14 days by RT-PCR analysis (reference value: 92%); format: functional, strain Toledo; design: scale not given: the % may be the effect or the level left
[23] = tested on: Human betaherpesvirus 5; test: Antiviral activity against HCMV Toledo infected in human thymus/liver tissue xenografted in SCID mouse assessed as decrease in viral infection at 12.5 mg/kg, po qd for 21 days by RT-PCR analysis (reference value: 92%); format: functional, strain Toledo; design: scale not given: the % may be the effect or the level left
[24] = tested on: Human betaherpesvirus 5; test: Antiviral activity against HCMV Toledo infected in human thymus/liver tissue xenografted in SCID mouse assessed as decrease in viral infection at 12.5 mg/kg, po qd for 28 days by RT-PCR analysis (reference value: 92%); format: functional, strain Toledo; design: scale not given: the % may be the effect or the level left
[25] = tested on: Human betaherpesvirus 5; test: Antiviral activity against HCMV Toledo infected in human thymus/liver tissue xenografted in SCID mouse assessed as decrease in viral infection at 6.25 mg/kg, po qd for 14 days by RT-PCR analysis (reference value: 92%); format: functional, strain Toledo; design: scale not given: the % may be the effect or the level left
[26] = tested on: Human betaherpesvirus 5; test: Antiviral activity against HCMV Toledo infected in human thymus/liver tissue xenografted in SCID mouse assessed as decrease in viral infection at 6.25 mg/kg, po qd for 21 days by RT-PCR analysis (reference value: 92%); format: functional, strain Toledo; design: scale not given: the % may be the effect or the level left
[27] = Prodrug activation assessed as cyclopropavir formation in presence of cow milk xanthine oxidase; conditions: cattle
Method in brief: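 Cow-milk xanthine oxidase, 0.4 units, acting on 0.07 mM substrate in 0.05 M Na2HPO4, pH 7.5, at room temperature. Conversion followed continuously at 304 nm. UV spectra were taken before enzyme addition (T = 0) and at 720 min and matched against authentic parent and product.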

[28] = tested on: Human betaherpesvirus 5; test: Antiviral activity against HCMV Towne infected in HFF by plaque reduction assay; format: functional, organism-based; conditions: Human betaherpesvirus 5, Towne
Method in brief: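 HCMV work used human foreskin fibroblasts as primary cultures, propagated in MEM with 10% FBS and L-glutamine, with or without antibiotics.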

[29] = tested on: Human alphaherpesvirus 1; test: Antiviral activity against HSV1 infected in HFF assessed as reduction in virus induced cytopathic effect; format: functional, organism-based
[30] = tested on: Human alphaherpesvirus 2; test: Antiviral activity against HSV2 infected in HFF assessed as reduction in virus induced cytopathic effect; format: functional, organism-based
[31] = tested on: Human alphaherpesvirus 3; test: Antiviral activity against VZV infected in HFF assessed as reduction in virus induced cytopathic effect; format: functional, organism-based

## Nc1ncc2ncn(/C=C3/CC3(CO)CO)c2n1
[1]
  Activity: inactive
[2]
  EC50: 27 µM
[3]
  CC50: > 100 µM
[4]
  CC50: 71 µM
[5]
  Activity: 17%
[6]
  Activity: Non-toxic
[7]
  Activity: Non-toxic
[8]
  Activity: Non-toxic
[9]
  Activity: Non-toxic
[10]
  Activity: Non-toxic
[11]
  Activity: Non-toxic
[12]
  Activity: 0%
[13]
  Activity: 67%
[14]
  Activity: 7%
[15]
  Activity: 0%
[16]
  Activity: 8.3 days
[17]
  Activity: 3.03
[18]
  Activity: 2.94
[19]
  Activity: 2.76
[20]
  Activity: 3.9
[21]
  Activity: 3.14
[22]
  Activity: 100%
[23]
  Activity: 82%
[24]
  Activity: 50%
[25]
  Activity: 92%
[26]
  Activity: 92%
[27]
  Drug metabolism: Active
[28]
  EC50: > 100 µM
[29]
  EC50: > 300 µM
[30]
  EC50: > 300 µM
[31]
  EC50: > 300 µM
